In data set [1] the target is T1, Monoacylglycerol lipase ABHD6 (Homo sapiens) (UniProt Q9BV23).
T1 sequence (whole entry): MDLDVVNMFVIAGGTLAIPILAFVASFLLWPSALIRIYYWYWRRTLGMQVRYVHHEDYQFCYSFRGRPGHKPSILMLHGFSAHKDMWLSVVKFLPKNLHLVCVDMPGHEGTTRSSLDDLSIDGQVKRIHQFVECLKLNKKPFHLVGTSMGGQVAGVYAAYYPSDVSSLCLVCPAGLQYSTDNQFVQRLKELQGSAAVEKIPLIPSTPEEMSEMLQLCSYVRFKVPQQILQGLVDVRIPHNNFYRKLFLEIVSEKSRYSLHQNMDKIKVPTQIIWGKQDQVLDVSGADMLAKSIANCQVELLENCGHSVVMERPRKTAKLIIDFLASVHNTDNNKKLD
The data set is described as follows: Inhibition of human ABHD6 transfected in HEK293 cells at 10 uM preincubated with compound for 30 mins followed by 2-OG addition and measured after 5 mins by liquid scintillation spectroscopy. The following applies: time 35.0 min. In kind it is cell-based. A digest of the protocol:
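Homogenates (40 μg) of HEK293 cells stably transfected with hABHD6 or hABHD12. Compound 10 μM preincubated 30 min at 37 °C, 500 rpm, in Tris/EDTA buffer with 0.1% fatty acid-free BSA, pH 7.6. Controls: WWL70 10 μM or THL 20 μM; DMSO vehicle. 2-OG 10 μM added for 5 min at 37 °C. Stopped with ice-cold CHCl3:MeOH; aqueous phase counted. No-enzyme blanks used; non-transfected HEK293 hydrolysis subtracted.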

A short description of data set [2]: Thermodynamic aqueous solubility of the compound by LC-MS/MS analysis. In kind it is physicochemical. Particulars: read-out: Therm_solubility. A digest of the protocol: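 Solid compound (1 mg) shaken overnight in 1 mL distilled water at room temperature. Suspension passed through a 0.45 μm nylon filter. Dissolved compound quantified in triplicate by UV/LC-MS or LC-MS/MS against a calibration curve of compound in methanol.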

Data set [3] is described as follows: Apparent permeability of the compound by PAMPA method. The data set is classed as ADME. A digest of the protocol:
(§1)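 Donor solution made from 1 mM DMSO stock diluted in 25 mM phosphate buffer pH 7.4 to 500 μM final. Filter coated with 1% (w/v) phosphatidylcholine in dodecane. Acceptor was 1:1 v/v DMSO/phosphate buffer. Sandwich incubated 5 h at room temperature. Compound in donor and acceptor wells quantified by UV/LC-MS.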
In general terms: PAMPA measures passive passage across an artificial lipid membrane.

A short description of data set [4]: Permeability of the compound assessed as membrane retention rate by PAMPA method. The data set is classed as ADME. A digest of the protocol: as §1
Data set [5] is described as follows: Metabolic stability in human liver microsome in presence of NADPH-regenerating system by UV/LC-MS analysis. The data set is classed as ADME. Particulars: microsomes. The method, boiled down:
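Compound incubated 1 h at 37 °C with human liver microsomes (0.2 mg/mL) and an NADPH-regenerating system (NADPH 0.2 mM, NADP+ 1 mM, glucose-6-phosphate 4 mM, G6PDH 4 unit/mL, MgCl2 48 mM) in 25 mM phosphate buffer pH 7.4. Quenched with acetonitrile, then centrifuged. Parent and metabolites measured by UV/LC-MS. Percent unmetabolized obtained against reference solutions; three independent experiments.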
(Liver microsomes are vesicles of endoplasmic reticulum, rich in cytochrome P450 enzymes.)

Data set [6] can be described thus: Stability in human plasma measured after 24 hrs by UV/LC-MS analysis. Particulars: read-out: Stability. The data set is classed as ADME, cell-free. The method, boiled down: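 Compound (2 mM) incubated at 37 °C in pooled human plasma (55.7 mg protein/mL) with HEPES 25 mM, NaCl 140 mM, pH 7.4. Samples taken at 0–24 h and precipitated with cold acetonitrile. After centrifugation, supernatant analysed by UV/LC-MS. Three independent experiments.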

Data set [7] in a line: Toxicity in Tenebrio molitor coleoptera assessed as lethal dose measured for 7 days. Particulars: time 7 day. The method, boiled down: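 Tenebrio molitor beetles used within three days of metamorphosis. Compound dissolved in DMSO, 1 μL injected into the hemocoel between pronotum and elytron. Range-finding on 1 insect starting at 200 mg/kg. Dose then given to five insects with survival monitored 7 days, repeated until LD50 found, and confirmed in ten insects.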

Here are results for four compounds from ChEMBL document CHEMBL5532647, “Design, synthesis, ADME and biological evaluation of benzylpiperidine and benzylpiperazine derivatives as novel reversible monoacylglycerol lipase (MAGL) inhibitors” (Eur J Med Chem, 2024).

In brackets after ≈: the same amount, converted by molar mass. Activity calls are given as the source filed them. The rule behind the calls is not given here.

In the case of `O=C(c1cc(O)ccc1F)N1CCN(Cc2cccc(Sc3cc(C(F)(F)F)ccn3)c2)CC1`, the inhibition result in data set [1] was “inactive”. For the same compound, the solubility thermodynamic in data set [2] was determined as 5.47 µg/mL (≈ 11.1 µM). Further, the Papp (commonly a coefficient for how fast a substance crosses the barrier) in data set [3] was found to be 1.33 ×10⁻⁶ cm/s. The R% in data set [4] was determined as 3.2%. In addition, the Stability in data set [5] amounted to 98.51%. The remaining at 24 h in data set [6] was above 99%. The LD50 (commonly the dose expected to kill half of the subjects tested) at 168 h in data set [7] was determined as 300 mg/kg.

On to `O=C(c1cccc(O)c1)N1CCC(Cc2cccc(Sc3cc(C(F)(F)F)ccn3)c2)CC1`, for which, in data set [1], the inhibition entry is “inactive”.

`O=C(c1cc(O)ccc1F)N1CCC(Cc2cccc(Sc3cc(C(F)(F)F)ccn3)c2)CC1`: the inhibition entry in data set [1] was “inactive”. In data set [2], the solubility thermodynamic is 0.00321 µg/mL (≈ 0.00655 µM). In addition, the Papp in data set [3] worked out at 3.3 ×10⁻⁶ cm/s. For the same compound, the R% in data set [4] was determined as 17.3%. Also, the Stability in data set [5] is given as 96.76%. Also, the remaining at 24 h in data set [6] turned out to be 74.1%. Moreover, in data set [7], the LD50 at 168 h came to 200 mg/kg.

Take `O=C(c1cccc(O)c1)N1CCC(Cc2ccc(F)c(Sc3cc(C(F)(F)F)ccn3)c2)CC1`: in data set [1], the inhibition result is “inactive”.
